Values after ≈ are worked out from the molar mass of the structure shown. Active and inactive are the calls of the source. No cut-off for these calls is given here.

Assay [1] deals with Streptococcus pneumoniae. The assay is described as follows: Antimicrobial activity against Streptococcus pneumoniae. It counts as functional, organism-based.
Assay [2] concerns Staphylococcus aureus. The assay can be described thus: Antimicrobial activity against Staphylococcus aureus. It counts as functional, organism-based.
The test system of assay [3] is Escherichia coli. The assay can be described thus: Antimicrobial activity against Escherichia coli. The assay is classed as functional, organism-based.
The test system of assay [4] is Mycobacterium tuberculosis. The assay is described as follows: Antitubercular activity against Mycobacterium tuberculosis H37Rv. The assay is classed as functional. The procedure, abridged:
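Broth microdilution against M. tuberculosis H37Rv; MIC read by visual inspection of growth.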

One may read the MIC as the lowest concentration that inhibits growth of the organism. Consider `NCC1=NOC(c2ccc(N3CCN(Cc4ccccc4)CC3)cc2)C1` (configuration not stated), for which the outcome in assay [1], in assay [2] and in assay [3] was inactive. The molecule also showed an MIC in assay [4] of 200 µg/mL (≈ 571 µM).
With `CC(C)COC(=O)N1CCN(c2ccc(C3CC(C(=O)O)=NO3)cc2)CC1` (configuration not stated), the outcome in assay [1], in assay [2] and in assay [3] was inactive. The MIC in assay [4] is over 200 µg/mL.
In the case of `CCOC(=O)C1=NOC(c2ccc(-c3ccco3)cc2)C1` (configuration not stated), the outcome in assay [1], in assay [2] and in assay [3] was inactive. This molecule also registered an MIC in assay [4] of 3.25 µg/mL (≈ 11.4 µM).
In the case of `CCOC(=O)C1=NOC(c2ccc(N3CCN(C(=O)OCC(C)C)CC3)cc2)C1` (configuration not stated), the outcome in assay [1], in assay [2] and in assay [3] was inactive. Moreover, the minimum inhibitory concentration (MIC) in assay [4] was 0.8 µg/mL (≈ 1.98 µM).
Turning to `CCOC(=O)C1=NOC(c2ccc(-c3ncon3)cc2)C1` (configuration not stated), the result in assay [1], in assay [2] and in assay [3] was inactive. The same molecule registered an MIC in assay [4] of 50 µg/mL (≈ 174 µM).
As for `CCCCOC(=O)N1CCN(c2ccc(C3CC(C(=O)O)=NO3)cc2)CC1` (configuration not stated), the result in assay [1], in assay [2] and in assay [3] was inactive. In addition, the MIC in assay [4] is over 200 µg/mL.
`CCOC(=O)C1=NOC(c2ccc(N3CCN(C(=O)NCCc4ccccc4)CC3)cc2)C1` (configuration not stated): the result in assay [1], in assay [2] and in assay [3] was inactive. In assay [4], this molecule registered an MIC of 0.8 µg/mL (≈ 1.78 µM).
For `CCOC(=O)C1=NOC(c2ccc(N3CCN(C(=O)Nc4ccccc4)CC3)cc2)C1` (configuration not stated), the outcome in assay [1], in assay [2] and in assay [3] was inactive. In assay [4], this molecule yielded a minimum inhibitory concentration (MIC) of 6.25 µg/mL (≈ 14.8 µM).
`OCC1=NOC(c2ccc(N3CCN(Cc4ccccc4)CC3)cc2)C1` (configuration not stated): the result in assay [1], in assay [2] and in assay [3] was inactive. For the same molecule, 200 µg/mL (≈ 569 µM) was the least that counted as inhibitory in assay [4] (MIC).
For the molecule `CCCCCCNC(=O)N1CCN(c2ccc(C3CC(C(=O)OCC)=NO3)cc2)CC1` (configuration not stated), the result in assay [1], in assay [2] and in assay [3] was inactive. In assay [4], this molecule had an MIC of 0.4 µg/mL (≈ 0.929 µM).
For `NC(=O)C1=NOC(c2ccc(N3CCN(Cc4ccccc4)CC3)cc2)C1` (configuration not stated), the outcome in assay [1], in assay [2] and in assay [3] was inactive. This molecule also had an MIC in assay [4] of 200 µg/mL (≈ 549 µM).
Turning to `[N-]=[N+]=NCC1=NOC(c2ccc(N3CCOCC3)cc2)C1` (configuration not stated), the result in assay [1], in assay [2] and in assay [3] was inactive. This molecule also had an MIC in assay [4] of 200 µg/mL (≈ 696 µM).
Turning to `CCOC(=O)C1=NOC(c2ccc(N3CCN(C(=O)NC(C)C)CC3)cc2)C1` (configuration not stated), the result in assay [1], in assay [2] and in assay [3] was inactive. Besides, 12.5 µg/mL (≈ 32.2 µM) was the least that counted as inhibitory in assay [4] (MIC).
Take `CCOC(=O)C1=NOC(c2ccc(N3CCN(Cc4ccc([N+](=O)[O-])cc4)CC3)cc2)C1` (configuration not stated): the result in assay [1], in assay [2] and in assay [3] was inactive. In addition, 0.8 µg/mL (≈ 1.82 µM) was the least that counted as inhibitory in assay [4] (MIC).
For `O=C(O)C1=NOC(c2ccc(N3CCN(C(=O)NCCc4ccccc4)CC3)cc2)C1` (configuration not stated), the outcome in assay [1], in assay [2] and in assay [3] was inactive. Also, the minimum inhibitory concentration (MIC) in assay [4] is over 200 µg/mL.
`O=C(O)C1=NOC(c2ccc(N3CCN(Cc4ccccc4)CC3)cc2)C1` (configuration not stated) [listing 1 of 2 here] came in with an MIC in assay [4] of over 200 µg/mL.
With `CCOC(=O)C1=NOC(c2ccc(-c3ccc(C=O)cc3)cc2)C1` (configuration not stated), the outcome in assay [1], in assay [2] and in assay [3] was inactive. The molecule further came in with an MIC in assay [4] of 6.25 µg/mL (≈ 19.3 µM).
Regarding `CCOC(=O)C1=NOC(c2ccc(N3CCOCC3)cc2)C1` (configuration not stated), the outcome in assay [1], in assay [2] and in assay [3] was inactive. Further, the MIC in assay [4] was over 200 µg/mL.
As to `CC(=O)NCC1=NOC(c2ccc(N3CCN(Cc4ccccc4)CC3)cc2)C1` (configuration not stated), the outcome in assay [1], in assay [2] and in assay [3] was inactive. The molecule also yielded an MIC in assay [4] of over 200 µg/mL.
For `CCOC(=O)C1=NOC(c2ccc(N3CCN(Cc4ccccc4)CC3)cc2)C1` (configuration not stated), the result in assay [1], in assay [2] and in assay [3] was inactive. This molecule also returned an MIC in assay [4] of 1.56 µg/mL (≈ 3.96 µM).
Consider `[N-]=[N+]=NCC1=NOC(c2ccc(N3CCN(Cc4ccccc4)CC3)cc2)C1` (configuration not stated), for which the result in assay [1], in assay [2] and in assay [3] was inactive. This molecule gave an MIC in assay [4] of 50 µg/mL (≈ 133 µM).
As for `CCCNC(=O)N1CCN(c2ccc(C3CC(C(=O)OCC)=NO3)cc2)CC1` (configuration not stated), the outcome in assay [1], in assay [2] and in assay [3] was inactive. For the same molecule, the MIC in assay [4] was 25 µg/mL (≈ 64.4 µM).
Take `CCOC(=O)C1=NOC(c2ccc(N3CCN(C(=O)OC(C)(C)C)CC3)cc2)C1` (configuration not stated): the outcome in assay [1], in assay [2] and in assay [3] was inactive. Besides, the MIC in assay [4] amounted to 0.8 µg/mL (≈ 1.98 µM).
On to `CCOC(=O)C1=NOC(c2ccc(-c3ccccc3)cc2)C1` (configuration not stated), for which the result in assay [1], in assay [2] and in assay [3] was inactive. Moreover, the MIC in assay [4] was 100 µg/mL (≈ 339 µM).
Take `CCOC(=O)C1=NOC(c2ccc(-c3noc(-c4ccccc4)n3)cc2)C1` (configuration not stated): the outcome in assay [1], in assay [2] and in assay [3] was inactive. This molecule also gave a minimal inhibitory concentration (MIC) in assay [4] of 3.12 µg/mL (≈ 8.6 µM).
As to `OCC1=NOC(c2ccc(N3CCOCC3)cc2)C1` (configuration not stated), the outcome in assay [1], in assay [2] and in assay [3] was inactive. This molecule registered an MIC in assay [4] of over 200 µg/mL.
With `C=CCN1CCN(c2ccc(C3CC(C(=O)OCC)=NO3)cc2)CC1` (configuration not stated), the result in assay [1], in assay [2] and in assay [3] was inactive. Also, the MIC in assay [4] is 6.25 µg/mL (≈ 18.2 µM).
`CCOC(=O)C1=NOC(c2ccc(N3CCC(Oc4ccc(OC(F)(F)F)cc4)CC3)cc2)C1` (configuration not stated): the outcome in assay [1], in assay [2] and in assay [3] was inactive. This molecule also registered a minimum inhibitory concentration (MIC) in assay [4] of 25 µg/mL (≈ 52.3 µM).
In the case of `CCOC(=O)C1=NOC(c2ccc(N3CCN(C(=O)OCC)CC3)cc2)C1` (configuration not stated), the result in assay [1], in assay [2] and in assay [3] was inactive. In assay [4], this molecule had an MIC of 1.56 µg/mL (≈ 4.16 µM).
Turning to `O=C(O)C1=NOC(c2ccc(N3CCN(Cc4ccccc4)CC3)cc2)C1` (configuration not stated) [listing 2 of 2 here], the result in assay [1], in assay [2] and in assay [3] was inactive.
In the case of `O=C([O-])C1=NOC(c2ccc(N3CCN(Cc4ccccc4)CC3)cc2)C1.[Li+]` (configuration not stated), the MIC in assay [4] is 100 µg/mL.

Values taken from ChEMBL document CHEMBL1153861, “Synthesis, optimization and structure-activity relationships of 3,5-disubstituted isoxazolines as new anti-tuberculosis agents” (2009).
